pIC50: −log10 of the molar value.
Columns and labels:
UACC-62 = experiment: Growth inhibition of human UACC62 cells incubated for 48 hrs by sulforhodamine B assay; assay type: functional; settings: UACC-62, 48 h
HCC 2998 = experiment: Growth inhibition of human HCC2998 cells incubated for 48 hrs by sulforhodamine B assay; assay type: functional; settings: HCC 2998, 48 h
Hs-578T = experiment: Growth inhibition of human Hs578T cells incubated for 48 hrs by sulforhodamine B assay; assay type: functional
HT-29 = experiment: Growth inhibition of human HT-29 cells incubated for 48 hrs by sulforhodamine B assay; assay type: functional; settings: HT-29, 48 h
A498 = experiment: Growth inhibition of human A498 cells incubated for 48 hrs by sulforhodamine B assay; assay type: functional; settings: A498, 48 h
CAKI-1 = experiment: Growth inhibition of human Caki1 cells incubated for 48 hrs by sulforhodamine B assay; assay type: functional; settings: CAKI-1, 48 h
[1] = Stability in human liver microsome assessed as parent compound remaining at 20 uM after 60 mins in presence of NADPH by LC-MS/MS analysis; assay type: ADME; settings: liver microsomes, read-out: Stability
Outline: (§1)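 Human liver microsomes (both genders; 1.0 mg/mL) in 100 mM PBS pH 7.4 with 3 mM MgCl2 and 10 mM NADPH, preincubated at 37 °C. Reaction started with compound at 20 μM final (from DMSO stock); propranolol 5 μM as control. Aliquots at 0 and 60 min quenched in ice-cold ACN. Analysed by LC/MS/MS on a C18 column, 5–75% B gradient over 30 min, ESI.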

RPMI-8226 = experiment: Growth inhibition of human RPMI8226 cells incubated for 48 hrs by sulforhodamine B assay; assay type: functional; settings: RPMI-8226, 48 h
[2] = Antiproliferative activity against human SKOV3-MDR1-M6/6 cells by SRB assay; assay type: functional
HeLa [3] = experiment: Antiproliferative activity against human HeLa cells expressing wild type beta3 tubulin by SRB assay; assay type: functional, cell-based
EKVX = experiment: Growth inhibition of human EKVX cells incubated for 48 hrs by sulforhodamine B assay; assay type: functional
OVCAR-8 = experiment: Growth inhibition of human OVCAR8 cells incubated for 48 hrs by sulforhodamine B assay; assay type: functional; settings: OVCAR-8, 48 h
K562 = experiment: Growth inhibition of human K562 cells incubated for 48 hrs by sulforhodamine B assay; assay type: functional; settings: K562, 48 h
SNB-19 = experiment: Growth inhibition of human SNB19 cells incubated for 48 hrs by sulforhodamine B assay; assay type: functional; settings: SNB-19, 48 h
SK-MEL-28 = experiment: Growth inhibition of human SK-MEL-28 cells incubated for 48 hrs by sulforhodamine B assay; assay type: functional; settings: SK-MEL-28, 48 h
HCT-116 = experiment: Growth inhibition of human HCT116 cells incubated for 48 hrs by sulforhodamine B assay; assay type: functional; settings: HCT-116, 48 h
MCF7 = experiment: Growth inhibition of human MCF7 cells incubated for 48 hrs by sulforhodamine B assay; assay type: functional; settings: MCF7, 48 h
HeLa [4] = experiment: Resistance index, ratio of IC50 for human HeLa cells expressing wild type beta3 tubulin to IC50 for human HeLa cells; assay type: functional
Outline: (§2)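 Antiproliferative IC50 by SRB assay (cellular protein) in each isogenic pair: SK-OV-3 parental versus Pgp-expressing, and parental HeLa versus wild-type βIII-tubulin-expressing HeLa. Rr is the IC50 ratio of the modified line to the parental line. At least three independent experiments, each in triplicate, mean ± SD.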

OVCAR-5 = experiment: Growth inhibition of human OVCAR5 cells incubated for 48 hrs by sulforhodamine B assay; assay type: functional; settings: OVCAR-5, 48 h
PC-3 = experiment: Growth inhibition of human PC3 cells incubated for 48 hrs by sulforhodamine B assay; assay type: functional; settings: PC-3, 48 h
SF-268 = experiment: Growth inhibition of human SF268 cells incubated for 48 hrs by sulforhodamine B assay; assay type: functional; settings: SF-268, 48 h
SF-539 = experiment: Growth inhibition of human SF539 cells incubated for 48 hrs by sulforhodamine B assay; assay type: functional; settings: SF-539, 48 h
SK-MEL-2 = experiment: Growth inhibition of human SK-MEL-2 cells incubated for 48 hrs by sulforhodamine B assay; assay type: functional; settings: SK-MEL-2, 48 h
LOX IMVI = experiment: Growth inhibition of human LOXIMVI cells incubated for 48 hrs by sulforhodamine B assay; assay type: functional
HCT-15 = experiment: Growth inhibition of human HCT15 cells incubated for 48 hrs by sulforhodamine B assay; assay type: functional; settings: HCT-15, 48 h
NCI-H226 = experiment: Growth inhibition of human NCI-H226 cells incubated for 48 hrs by sulforhodamine B assay; assay type: functional; settings: NCI-H226, 48 h
IGROV-1 = experiment: Growth inhibition of human IGROV1 cells incubated for 48 hrs by sulforhodamine B assay; assay type: functional; settings: IGROV-1, 48 h
KM12 = experiment: Growth inhibition of human KM12 cells incubated for 48 hrs by sulforhodamine B assay; assay type: functional; settings: KM12, 48 h
SK-OV-3 = experiment: Growth inhibition of human SKOV3 cells incubated for 48 hrs by sulforhodamine B assay; assay type: functional; settings: SK-OV-3, 48 h
[5] = Retention time of the compound in human liver microsomes at 20 uM by LC-MS/MS analysis; assay type: ADME, microsome; outline: as §1
NCI-H322M = experiment: Growth inhibition of human NCI-H322M cells incubated for 48 hrs by sulforhodamine B assay; assay type: functional
MOLT-4 = experiment: Growth inhibition of human MOLT4 cells incubated for 48 hrs by sulforhodamine B assay; assay type: functional; settings: MOLT-4, 48 h
NCI-H522 = experiment: Growth inhibition of human NCI-H522 cells incubated for 48 hrs by sulforhodamine B assay; assay type: functional; settings: NCI-H522, 48 h
A549 = experiment: Growth inhibition of human A549/ATCC cells incubated for 48 hrs by sulforhodamine B assay; assay type: functional; settings: A549, 48 h
[6] = Resistance index, ratio of IC50 for human SKOV3-MDR1-M6/6 cells to IC50 for human SKOV3 cells; assay type: functional; outline: as §2
MDA-MB-435 (human) = experiment: Antiproliferative activity against human MDA-MB-435 cells by SRB assay
COLO 205 = experiment: Growth inhibition of human COLO205 cells incubated for 48 hrs by sulforhodamine B assay; assay type: functional; settings: COLO 205, 48 h
OVCAR-4 = experiment: Growth inhibition of human OVCAR4 cells incubated for 48 hrs by sulforhodamine B assay; assay type: functional; settings: OVCAR-4, 48 h
HL-60(TB) = experiment: Growth inhibition of human HL-60(TB) cells incubated for 48 hrs by sulforhodamine B assay; assay type: functional; settings: HL-60, 48 h
SR = experiment: Growth inhibition of human SR cells incubated for 48 hrs by sulforhodamine B assay; assay type: functional
DU-145 = experiment: Growth inhibition of human DU145 cells incubated for 48 hrs by sulforhodamine B assay; assay type: functional; settings: DU-145, 48 h
SW-620 = experiment: Growth inhibition of human SW620 cells incubated for 48 hrs by sulforhodamine B assay; assay type: functional; settings: SW-620, 48 h
MDA-MB-435 = experiment: Growth inhibition of human MDA-MB-435 cells incubated for 48 hrs by sulforhodamine B assay; assay type: functional; settings: MDA-MB-435, 48 h

In the case of `CSc1ccc(N(C)c2nc(C)nc3c2CCC3)cc1`, the GI50 (UACC-62) was less than 10 nM, the GI50 (HCC 2998) was less than 10 nM and the GI50 (Hs-578T) was less than 10 nM. It also gave a GI50 (HT-29) of less than 10 nM, a GI50 (A498) of less than 10 nM and a GI50 (CAKI-1) of less than 10 nM. The remaining at 1 h, 20 µM [1] was 46.4%, the GI50 (RPMI-8226) was less than 10 nM and the pIC50 [2] was 8.03. For the same molecule, the pIC50 (HeLa [3]) was 8.28, the GI50 (EKVX) was less than 10 nM and the GI50 (OVCAR-8) was less than 10 nM. The GI50 (K562) was less than 10 nM, the GI50 (SNB-19) was less than 10 nM and the GI50 (SK-MEL-28) was greater than 10 µM. For the same molecule, the GI50 (HCT-116) was less than 10 nM, the GI50 (MCF7) was less than 10 nM and the “Ratio IC50” value (HeLa [4]) was 0.8. The GI50 (OVCAR-5) was greater than 10 µM, the GI50 (PC-3) was less than 10 nM and the GI50 (SF-268) was less than 10 nM. It also gave a GI50 (SF-539) of less than 10 nM, a GI50 (SK-MEL-2) of less than 10 nM and a GI50 (LOX IMVI) of less than 10 nM. For the same molecule, the GI50 (HCT-15) was less than 10 nM, the GI50 (NCI-H226) was less than 10 nM and the GI50 (IGROV-1) was less than 10 nM. The GI50 (KM12) was less than 10 nM, the GI50 (SK-OV-3) was less than 10 nM and the Retention_time [5] was 17.4 min. It also gave a GI50 (NCI-H322M) greater than 10 µM, a GI50 (MOLT-4) of less than 10 nM and a GI50 (NCI-H522) of less than 10 nM. The GI50 (A549) was less than 10 nM, the “Ratio IC50” value [6] was 1.3 and the pIC50 (MDA-MB-435 (human)) was 8.34. The GI50 (COLO 205) was less than 10 nM, the GI50 (OVCAR-4) was less than 10 nM and the GI50 (HL-60(TB)) was less than 10 nM. It also gave a GI50 (SR) of less than 10 nM, a GI50 (DU-145) of less than 10 nM and a GI50 (SW-620) of less than 10 nM. The GI50 (MDA-MB-435) was less than 10 nM.
